From ChEMBL document CHEMBL2177028, “Insights into the structural determinants required for high-affinity binding of chiral cyclopropane-containing ligands to α4β2-nicotinic acetylcholine receptors: an integrated approach to behaviorally active nicotinic ligands” (J Med Chem, 2012)
Active and inactive are the calls of the source. No cut-off for these calls is given here.

Assays:
Mus musculus [1] = assay: Antidepressant-like effect in mouse assessed as behavioral changes at 5 to 10 mg/kg, ip dosed 15 mins before testing by SmartCube system; type: functional, organism-based
Procedure, shortened: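 SmartCube automated mouse behavioural profiling. Drug injected 15 min before the session, during which multiple challenges were presented; at least 12 mice per group. Video processed by computer vision to extract over 2000 measures (frequency and duration of states such as grooming and rearing), compared with vehicle signature.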

[2] = biological target: T1, Soluble acetylcholine receptor (Aplysia californica, UniProt Q8WSF8); assay: Displacement of [3H]epibatidine from Aplysia californica AChBP
T1 sequence (Q8WSF8 whole entry): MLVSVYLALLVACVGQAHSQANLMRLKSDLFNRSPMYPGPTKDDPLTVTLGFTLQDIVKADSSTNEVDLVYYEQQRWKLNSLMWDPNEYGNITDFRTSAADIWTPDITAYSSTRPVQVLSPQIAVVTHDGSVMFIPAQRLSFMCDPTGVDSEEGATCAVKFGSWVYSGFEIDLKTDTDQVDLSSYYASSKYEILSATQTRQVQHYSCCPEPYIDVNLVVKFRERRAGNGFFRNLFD
Procedure, shortened: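 Competition against [3H]epibatidine at acetylcholine binding proteins (Ac- and Ct-AChBP), giving Ki values. Procedure follows the PDSP assay protocol book.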

[3] = Selectivity index, ratio of Ki for Aplysia californica AChBP to Ki for Lymnaea stagnalis AChBP
[4] = Metabolic stability in rat liver microsomes assessed as unchanged compound level at 2 uM measured after 1 hr; type: ADME, Microsome; details: read-out: Stability
Procedure, shortened: (§1)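 Compound incubated with mouse, rat, dog or human liver microsomes at a starting concentration of 2 μM for 1 h. Percent of parent remaining unchanged determined.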

Mus musculus [5] = assay: Antidepressant activity in mouse assessed as immobility time at 3 mg/kg, ip after 30 mins by mouse forced swim test; type: functional, organism-based; set-up: dose 3 mg/kg
Procedure, shortened: (§2)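 Mouse forced swim test: mice placed in a beaker of water and time spent passively floating (immobility) recorded. Compounds given intraperitoneally or orally; sertraline 20 mg/kg served as positive control.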

[6] = Metabolic stability in mouse liver microsomes assessed as unchanged compound level at 2 uM measured after 1 hr; type: ADME, Microsome; details: read-out: Stability; procedure, shortened: as §1
[7] = biological target: Neuronal acetylcholine receptor; alpha4/beta2 (Rattus norvegicus, UniProt P09483+P12390); assay: Displacement of [3H]epibatidine from rat alpha4beta2-nAChRs after 4 hrs by scintillation counting; type: protein-complex assay
Chain of Neuronal acetylcholine receptor; alpha4/beta2 (Rattus norvegicus, UniProt P09483+P12390) (P09483 whole entry): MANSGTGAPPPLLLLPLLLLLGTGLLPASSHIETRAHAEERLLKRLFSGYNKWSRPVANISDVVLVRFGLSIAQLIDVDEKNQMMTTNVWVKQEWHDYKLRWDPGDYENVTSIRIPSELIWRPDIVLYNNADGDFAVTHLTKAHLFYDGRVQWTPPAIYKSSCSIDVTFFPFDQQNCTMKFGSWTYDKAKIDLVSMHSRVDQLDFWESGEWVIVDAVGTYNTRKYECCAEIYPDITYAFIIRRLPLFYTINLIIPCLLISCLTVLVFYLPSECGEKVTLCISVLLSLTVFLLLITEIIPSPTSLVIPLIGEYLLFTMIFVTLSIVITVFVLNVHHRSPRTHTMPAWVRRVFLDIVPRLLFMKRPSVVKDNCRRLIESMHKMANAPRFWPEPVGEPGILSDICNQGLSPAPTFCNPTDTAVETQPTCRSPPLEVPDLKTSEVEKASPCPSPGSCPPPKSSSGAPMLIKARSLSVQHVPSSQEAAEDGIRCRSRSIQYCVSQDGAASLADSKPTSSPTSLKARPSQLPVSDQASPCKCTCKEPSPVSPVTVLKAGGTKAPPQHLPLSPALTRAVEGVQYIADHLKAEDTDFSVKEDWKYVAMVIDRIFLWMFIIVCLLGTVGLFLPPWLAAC
Chain of Neuronal acetylcholine receptor; alpha4/beta2 (Rattus norvegicus, UniProt P09483+P12390) (P12390 whole entry): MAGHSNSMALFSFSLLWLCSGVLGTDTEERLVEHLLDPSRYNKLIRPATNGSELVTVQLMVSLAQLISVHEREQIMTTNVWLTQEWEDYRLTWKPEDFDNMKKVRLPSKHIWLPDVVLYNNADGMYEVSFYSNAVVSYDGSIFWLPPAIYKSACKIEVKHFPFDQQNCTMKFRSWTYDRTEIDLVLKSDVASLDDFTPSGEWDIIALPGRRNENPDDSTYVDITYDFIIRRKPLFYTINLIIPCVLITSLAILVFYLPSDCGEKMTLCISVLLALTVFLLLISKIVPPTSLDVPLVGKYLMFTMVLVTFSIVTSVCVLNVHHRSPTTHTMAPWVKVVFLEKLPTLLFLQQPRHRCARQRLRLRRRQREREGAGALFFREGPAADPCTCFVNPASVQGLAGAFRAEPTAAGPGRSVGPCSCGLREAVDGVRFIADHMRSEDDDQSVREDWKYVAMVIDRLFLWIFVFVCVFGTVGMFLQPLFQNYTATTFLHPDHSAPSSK
Procedure, shortened: (§3)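 [3H]epibatidine competition binding at heterologously expressed rat nAChR subtypes, run per the PDSP protocol. Native α4β2* receptors were prepared from rat forebrain. Ki values determined.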

[8] = biological target: T2, Acetylcholine receptor; alpha1/beta1/delta/gamma (Homo sapiens) (UniProt P02708+P07510+P11230+Q07001); assay: Agonist activity at high sensitivity and low sensitivity alpha1beta1gammadelta-nAChR expressed in human TE671/RD cells by 86Rb+ ion flux assay; type: functional, cell-based
[9] = Metabolic stability in human liver microsomes assessed as unchanged compound level at 2 uM measured after 1 hr; type: ADME, Microsome; details: read-out: Stability; procedure, shortened: as §1
Mus musculus [10] = assay: Antidepressant activity in mouse assessed as immobility time at 3 mg/kg, po after 30 mins by mouse forced swim test; type: functional, organism-based; set-up: dose 3 mg/kg; procedure, shortened: as §2
[11] = biological target: T3, Neuronal acetylcholine receptor; alpha4/beta2 (Homo sapiens, UniProt P17787+P43681); assay: Agonist activity at low sensitivity alpha4beta2-nAChR expressed in human SH-EP1 cells by 86Rb+ ion flux assay relative to carbamylcholine; type: functional, cell-based
T3 sequence (P17787 whole entry): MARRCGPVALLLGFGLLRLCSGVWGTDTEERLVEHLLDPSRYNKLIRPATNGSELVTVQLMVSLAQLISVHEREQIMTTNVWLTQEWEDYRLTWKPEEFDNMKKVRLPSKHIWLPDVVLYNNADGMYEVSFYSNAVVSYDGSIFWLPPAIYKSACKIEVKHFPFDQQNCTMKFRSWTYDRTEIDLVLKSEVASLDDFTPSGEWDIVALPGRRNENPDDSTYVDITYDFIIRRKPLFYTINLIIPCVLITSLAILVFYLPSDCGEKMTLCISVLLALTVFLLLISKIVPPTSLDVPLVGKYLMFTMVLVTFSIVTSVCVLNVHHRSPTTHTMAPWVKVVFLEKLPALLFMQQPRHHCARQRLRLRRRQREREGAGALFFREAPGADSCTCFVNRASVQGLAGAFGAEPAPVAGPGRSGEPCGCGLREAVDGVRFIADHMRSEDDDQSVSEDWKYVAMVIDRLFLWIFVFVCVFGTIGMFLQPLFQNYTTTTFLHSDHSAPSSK
T3 sequence (P43681 whole entry): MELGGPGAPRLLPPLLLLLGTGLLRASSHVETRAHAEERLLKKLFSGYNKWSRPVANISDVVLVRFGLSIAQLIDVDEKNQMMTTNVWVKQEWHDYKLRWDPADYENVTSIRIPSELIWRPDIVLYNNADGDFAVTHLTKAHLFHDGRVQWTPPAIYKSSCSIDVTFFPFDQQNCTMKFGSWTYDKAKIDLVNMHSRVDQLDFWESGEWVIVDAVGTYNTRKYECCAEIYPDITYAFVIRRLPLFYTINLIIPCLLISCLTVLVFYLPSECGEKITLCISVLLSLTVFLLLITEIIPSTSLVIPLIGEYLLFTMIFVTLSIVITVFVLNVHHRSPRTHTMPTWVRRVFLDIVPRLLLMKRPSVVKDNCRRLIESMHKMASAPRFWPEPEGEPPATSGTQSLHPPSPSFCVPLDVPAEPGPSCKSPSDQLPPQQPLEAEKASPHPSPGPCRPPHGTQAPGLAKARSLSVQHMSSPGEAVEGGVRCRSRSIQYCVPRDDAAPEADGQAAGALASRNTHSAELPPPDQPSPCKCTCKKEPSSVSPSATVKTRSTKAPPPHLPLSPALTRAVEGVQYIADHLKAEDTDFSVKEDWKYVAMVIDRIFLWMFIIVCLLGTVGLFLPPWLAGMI
Procedure, shortened: (§4)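 86Rb+ efflux through human α4β2-nAChR (mixed high- and low-sensitivity forms) heterologously expressed in SH-EP1 cells. Agonist efficacy expressed as percent of the response to a maximally efficacious concentration of the full agonist carbamylcholine, with high- and low-sensitivity α4β2 responses reported separately.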

SH-SY5Y [12] = assay: Antagonist activity at high sensitivity and low sensitivity alpha3beta4*-nAChR expressed in human SH-SY5Y cells assessed as inhibition of carbamylcholine-induced stimulation effect measured after 10 mins carbamylcholine challenge by 86Rb+ ion flux assay; type: functional, cell-based
Procedure, shortened: (§5)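 Receptor inactivation measured by 86Rb+ efflux after 10 min pre-exposure to test ligand, followed by carbamylcholine challenge. Cells: SH-EP1 (human α4β2), SH-SY5Y (α3β4*), TE671/RD (α1β1γδ).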

[13] = biological target: Neuronal acetylcholine receptor; alpha2/beta2 (Rattus norvegicus, UniProt P12389+P12390); assay: Displacement of [3H]epibatidine from rat alpha2beta2-nAChRs after 4 hrs by scintillation counting; type: protein-complex assay; procedure, shortened: as §3
Chain of Neuronal acetylcholine receptor; alpha2/beta2 (P12389 whole entry): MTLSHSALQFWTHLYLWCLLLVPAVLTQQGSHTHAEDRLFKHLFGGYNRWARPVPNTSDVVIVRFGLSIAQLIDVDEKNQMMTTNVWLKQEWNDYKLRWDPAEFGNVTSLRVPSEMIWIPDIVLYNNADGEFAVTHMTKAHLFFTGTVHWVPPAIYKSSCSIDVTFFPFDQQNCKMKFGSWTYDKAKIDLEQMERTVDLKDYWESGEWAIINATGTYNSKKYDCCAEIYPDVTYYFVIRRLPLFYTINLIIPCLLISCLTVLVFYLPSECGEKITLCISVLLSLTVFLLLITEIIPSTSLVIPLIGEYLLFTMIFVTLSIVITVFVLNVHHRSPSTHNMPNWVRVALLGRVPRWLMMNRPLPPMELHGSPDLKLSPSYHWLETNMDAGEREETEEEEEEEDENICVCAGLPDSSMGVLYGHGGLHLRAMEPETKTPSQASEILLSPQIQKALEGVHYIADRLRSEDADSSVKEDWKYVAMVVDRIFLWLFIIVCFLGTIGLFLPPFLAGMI
Chain of Neuronal acetylcholine receptor; alpha2/beta2 (P12390 whole entry): as the sequence (P12390 whole entry) above

[14] = Metabolic stability in dog liver microsomes assessed as unchanged compound level at 2 uM measured after 1 hr; type: ADME, Canis lupus familiaris, Microsome; details: read-out: Stability; procedure, shortened: as §1
Mus musculus [15] = assay: Antidepressant activity in mouse assessed as immobility time at 3 to 30 mg/kg, po after 30 mins by mouse forced swim test; type: functional, organism-based; procedure, shortened: as §2
[16] = biological target: T3, Neuronal acetylcholine receptor; alpha4/beta2; assay: Antagonist activity at high sensitivity and low sensitivity alpha4beta2-nAChR expressed in human SH-EP1 cells assessed as inhibition of carbamylcholine-induced stimulation effect measured after 10 mins carbamylcholine challenge by 86Rb+ ion flux assay relative to control; type: functional, cell-based; procedure, shortened: as §5
[17] = biological target: Neuronal acetylcholine receptor; alpha3/beta2 (Rattus norvegicus, UniProt P04757+P12390); assay: Displacement of [3H]epibatidine from rat alpha3beta2-nAChRs after 4 hrs by scintillation counting; type: protein-complex assay; procedure, shortened: as §3
Chain of Neuronal acetylcholine receptor; alpha3/beta2 (P04757 whole entry): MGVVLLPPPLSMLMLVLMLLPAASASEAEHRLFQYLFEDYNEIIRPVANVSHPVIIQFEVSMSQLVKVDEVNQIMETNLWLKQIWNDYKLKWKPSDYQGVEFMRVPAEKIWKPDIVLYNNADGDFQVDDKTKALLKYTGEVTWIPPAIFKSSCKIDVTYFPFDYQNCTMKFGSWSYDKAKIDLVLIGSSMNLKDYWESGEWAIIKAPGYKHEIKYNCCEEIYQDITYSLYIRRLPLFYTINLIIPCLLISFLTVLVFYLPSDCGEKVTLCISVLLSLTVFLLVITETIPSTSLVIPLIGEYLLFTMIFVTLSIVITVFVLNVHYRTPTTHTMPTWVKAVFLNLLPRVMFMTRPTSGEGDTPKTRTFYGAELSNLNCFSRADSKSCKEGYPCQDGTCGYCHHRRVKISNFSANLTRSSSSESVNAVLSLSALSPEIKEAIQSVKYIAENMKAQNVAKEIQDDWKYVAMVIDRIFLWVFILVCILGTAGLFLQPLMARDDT
Chain of Neuronal acetylcholine receptor; alpha3/beta2 (P12390 whole entry): as the sequence (P12390 whole entry) above

[18] = biological target: T3, Neuronal acetylcholine receptor; alpha4/beta2; assay: Agonist activity at high sensitivity alpha4beta2-nAChR expressed in human SH-EP1 cells by 86Rb+ ion flux assay relative to carbamylcholine; type: functional, cell-based; procedure, shortened: as §4
SH-SY5Y [19] = assay: Agonist activity at high sensitivity and low sensitivity alpha3beta4*-nAChR expressed in human SH-SY5Y cells by 86Rb+ ion flux assay; type: functional, cell-based
[20] = biological target: T3, Neuronal acetylcholine receptor; alpha4/beta2; assay: Agonist activity at high sensitivity and low sensitivity alpha4beta2-nAChR expressed in human SH-EP1 cells by 86Rb+ ion flux assay; type: functional, cell-based; procedure, shortened: as §4
Mus musculus [21] = assay: Antidepressant activity in mouse assessed as immobility time at 10 mg/kg, ip after 30 mins by mouse forced swim test; type: functional, organism-based; set-up: dose 10 mg/kg; procedure, shortened: as §2
[22] = biological target: T2, Acetylcholine receptor; alpha1/beta1/delta/gamma (Homo sapiens); assay: Antagonist activity at high sensitivity and low sensitivity alpha1beta1gammadelta-nAChR expressed in human TE671/RD cells assessed as inhibition of carbamylcholine-induced stimulation effect measured after 10 mins carbamylcholine challenge by 86Rb+ ion flux assay; type: functional, cell-based; procedure, shortened: as §5
[23] = biological target: T3, Neuronal acetylcholine receptor; alpha4/beta2; assay: Antagonist activity at high sensitivity and low sensitivity alpha4beta2-nAChR expressed in human SH-EP1 cells assessed as inhibition of carbamylcholine-induced stimulation effect measured after 10 mins carbamylcholine challenge by 86Rb+ ion flux assay; type: functional, cell-based; procedure, shortened: as §5
[24] = Displacement of [3H]epibatidine from rat alpha4beta2*-nAChRs after 4 hrs by scintillation counting; procedure, shortened: as §3
[25] = biological target: Neuronal acetylcholine receptor; alpha2/beta4 (Rattus norvegicus, UniProt P12389+P12392); assay: Displacement of [3H]epibatidine from rat alpha2beta4-nAChRs after 4 hrs by scintillation counting; type: protein-complex assay; procedure, shortened: as §3
Chain of Neuronal acetylcholine receptor; alpha2/beta4 (P12389 whole entry): as the sequence (P12389 whole entry) above
Chain of Neuronal acetylcholine receptor; alpha2/beta4 (P12392 whole entry): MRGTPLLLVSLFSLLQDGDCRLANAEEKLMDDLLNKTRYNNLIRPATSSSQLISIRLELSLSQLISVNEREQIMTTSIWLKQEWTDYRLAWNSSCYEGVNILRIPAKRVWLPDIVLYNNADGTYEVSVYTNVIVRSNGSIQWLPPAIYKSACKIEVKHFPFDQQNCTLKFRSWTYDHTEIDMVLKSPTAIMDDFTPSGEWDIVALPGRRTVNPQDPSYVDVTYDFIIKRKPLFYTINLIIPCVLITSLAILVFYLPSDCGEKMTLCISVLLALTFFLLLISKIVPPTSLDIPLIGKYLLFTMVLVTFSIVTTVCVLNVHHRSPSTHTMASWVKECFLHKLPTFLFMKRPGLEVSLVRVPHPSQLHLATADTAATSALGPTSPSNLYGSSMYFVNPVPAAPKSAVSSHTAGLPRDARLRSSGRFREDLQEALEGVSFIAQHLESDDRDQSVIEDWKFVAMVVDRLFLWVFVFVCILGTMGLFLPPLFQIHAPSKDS

[26] = biological target: Neuronal acetylcholine receptor; alpha4/beta4 (Rattus norvegicus, UniProt P09483+P12392); assay: Displacement of [3H]epibatidine from rat alpha4beta4-nAChRs after 4 hrs by scintillation counting; type: protein-complex assay; procedure, shortened: as §3
Chain of Neuronal acetylcholine receptor; alpha4/beta4 (P09483 whole entry): as the sequence (P09483 whole entry) above
Chain of Neuronal acetylcholine receptor; alpha4/beta4 (P12392 whole entry): as the sequence (P12392 whole entry) above

Rattus norvegicus = organism: Rattus norvegicus; assay: Selectivity index, ratio of Ki for rat alpha3beta4 nAChR to Ki for rat alpha4beta2-nAChR; procedure, shortened: as §3
[27] = biological target: Neuronal acetylcholine receptor; alpha3/beta4 (Rattus norvegicus, UniProt P04757+P12392); assay: Displacement of [3H]epibatidine from rat alpha3beta4-nAChRs after 4 hrs by scintillation counting; type: protein-complex assay; procedure, shortened: as §3
Chain of Neuronal acetylcholine receptor; alpha3/beta4 (P04757 whole entry): as the sequence (P04757 whole entry) above
Chain of Neuronal acetylcholine receptor; alpha3/beta4 (P12392 whole entry): as the sequence (P12392 whole entry) above

Compound	Activity (Mus musculus [1])	Ki [2] [nM]	Activity (Mus musculus [5])	Ki [7] [nM]	Activity [8]	Activity [11]	inhibition (SH-SY5Y [12])	Ki [13] [nM]	Efficacy [16] [%]	Ki [17] [nM]	Efficacy [18] [%]	Activity (SH-SY5Y [19])	EC50 [20] [nM]	Activity (Mus musculus [21])	inhibition [22]	IC50 [23] [nM]	Ki [24] [nM]	Ki [25] [nM]	Ki [26] [nM]	Ki [27] [nM]	further results
OCC[C@H]1C[C@@H]1c1cncc(OC[C@@H]2CCN2)c1	Active	979																			Ratio Ki [3]: 80
CN1CCC[C@H]1c1cccnc1 [NICOTINE]		598																			
FCC[C@H]1C[C@@H]1c1cncc(OC[C@@H]2CCN2)c1	Active		Active	0.2	inactive	inactive	inactive	0.4	81	6.1	76	inactive	11.3	Active	inactive	10.2	0.9	138	39.1	3220	remaining at 1 h, 2 µM [4]: ≥ 98%; remaining at 1 h, 2 µM [6]: ≥ 98%; remaining at 1 h, 2 µM [9]: ≥ 98%; Activity (Mus musculus [10]): Active; remaining at 1 h, 2 µM [14]: ≥ 98%; Activity (Mus musculus [15]): Active; Ratio Ki (Rattus norvegicus): > 16000
CC[C@H]1C[C@@H]1c1cncc(OC[C@@H]2CCN2)c1	Active		inactive	0.4	inactive	inactive	inactive	0.4	87	10.3	68	inactive	19.1	inactive	inactive	22.2	1.2	41.8	14.8	852	
FC(F)C[C@H]1C[C@@H]1c1cncc(OC[C@@H]2CCN2)c1	Active		inactive	0.1	inactive	inactive	inactive	0.3	86	6.9	75	inactive	8.8	inactive	inactive	8.6	0.8	85.4	23	1980	Ratio Ki (Rattus norvegicus): > 16000
CNC(=O)OCC[C@H]1C[C@@H]1c1cncc(OC[C@@H]2CCN2)c1	Active	1930																			Ratio Ki [3]: 80
